High-throughput results deposited in PubChem by several laboratories.
UBC13 polyUb = blocks human UBC13 polyubiquitin chain formation; P61088; TR-FRET; inhibition, % at 20 µM; 330,000 compounds, 0.47% hits; AID 485273; in the data active = inhibition above about 45%, passing the limit was not always enough; inconclusive = no clear call, values can overlap the other calls
PP5 inh = PP5 (human) phosphatase inhibition; purified PP5c, OMFP substrate fluorescence; inhibition, % at 6.7 µM; 320,000 compounds, 0.18% hits; AID 1987;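 active = inhibition above the campaign's mean inhibition across all tested compounds plus 3 SD, cut at about 9.5% in these data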;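 note: 0% = DMSO only and 100% = 100 µM cantharidin control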
Target sequence (P53041 whole entry, looked up): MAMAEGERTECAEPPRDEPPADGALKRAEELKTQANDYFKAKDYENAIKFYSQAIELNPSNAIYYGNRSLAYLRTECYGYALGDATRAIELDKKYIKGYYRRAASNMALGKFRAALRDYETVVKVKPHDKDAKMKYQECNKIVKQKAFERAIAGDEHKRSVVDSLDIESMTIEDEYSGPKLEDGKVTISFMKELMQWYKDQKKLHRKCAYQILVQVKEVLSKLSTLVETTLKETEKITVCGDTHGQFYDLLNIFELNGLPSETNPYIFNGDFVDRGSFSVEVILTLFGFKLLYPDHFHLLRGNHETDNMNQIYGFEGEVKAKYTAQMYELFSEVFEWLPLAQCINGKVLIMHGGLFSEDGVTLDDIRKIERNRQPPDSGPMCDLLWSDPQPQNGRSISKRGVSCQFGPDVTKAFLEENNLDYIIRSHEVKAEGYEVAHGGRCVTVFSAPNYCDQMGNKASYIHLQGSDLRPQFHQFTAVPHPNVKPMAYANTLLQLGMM
PP1 inh = blocks human PP1-alpha phosphatase, a PP5 counter-screen | purified PP1alpha, OMFP fluorescence | inhibition, % at 6.7 µM | 320,000 compounds, 0.9% hits;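 active = inhibition above the mean inhibition of all tested compounds plus 3 SD, computed separately for each screening campaign, cut at about 15% in these data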
PREPL inhibitor = human PREPL enzyme inhibition; recombinant PREPL, fluorescence polarization activity-based probe; inhibition, % at 5.96 µM; 320,000 compounds, 0.68% hits; Q4J6C6; in the data active = inhibition above about 43%;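 note: 0% = enzyme with DMSO and 100% = wells lacking enzyme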
CTSL1 counter = counter-screen for PFM18AAP inhibitors: inhibitors of F. hepatica cathepsin L1. recombinant F. hepatica cathepsin L1, Z-Leu-Arg-MCA fluorescence. inhibition, % at 5.96 µM. 300,000 compounds, 0.49% hits;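 active = inhibition above the mean of all tested compounds plus 3 SD, set per screening campaign, cut at about 17% in these data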;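 note: 0% = plate median of test compound wells and 100% = 1 µM Z-Phe-Ala-diazomethylketone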
UCH37 inh = human UCH37 deubiquitinating enzyme inhibition | purified proteasome/UCH37, Ub-AMC cleavage fluorescence | inhibition, % (test concentration not listed) | Q9Y5K5 | 330,000 compounds, 0.33% hits;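 active = mean inhibition over replicate wells above about 20%, limit read from the data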;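 note: 0% = compound-free wells with enzyme and 100% = wells lacking proteasome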
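Material: human UCH37 enzyme supplied as purified proteasome complex / Amount: 0.15 nM proteasome as dispensed / Buffer or medium: pH 7.4 Tris-HCl (50 mM) with ovalbumin, ATP-MgCl2, DTT / Times: preincubation 30 min, reaction 25 min, room temperature / Technique: AMC fluorescence from Ub-AMC cleavage, excitation 355 nm, emission 460 nm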
Casp3 UBC13 ctr = caspase-3 inhibition (UBC13 counter-screen); shares compounds with UBC13 polyUb; Recombinant caspase-3, Caspase-Glo 3/7 luminescence, 60 min; inhibition, % at 20 µM; 1,400 compounds, 4% hits;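 active = mean inhibition across replicates above about 26%, limit read from the data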;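 note: plate controls were DMSO with caspase-3 for no effect and DMSO wells lacking enzyme for full effect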
UBC13 conf = human UBC13 polyubiquitin inhibition, confirmed. shares compounds with UBC13 polyUb. inhibition, % at 10 µM. UBC13 polyubiquitination, TR-FRET, biochemical. AID 488859. 1,400 compounds, 68% hits; in the data active = inhibition above about 45%; inconclusive = no clear call, values can overlap the other calls
* = called active by the depositor; ? = inconclusive; nt = no result given. An excerpt weighted towards active compounds, which were near 2.3% of everything screened.

SMILES | UBC13 polyUb | PP5 inh | PP1 inh | PREPL inhibitor | CTSL1 counter | UCH37 inh | Casp3 UBC13 ctr | UBC13 conf
COc1ccnc2c1c(=O)n(Cc1ccc(Cl)cc1)c(=O)n2C | 71* | 0 | 2 | -24 | 4 | -6 | 0 | ?
C=CCn1c(=O)c(C(=O)Nc2ccccc2S(N)(=O)=O)c(O)c2ccccc21 | 46* | 0 | 4 | 10 | 0 | 0 | 2 | 10
COc1ccnc2c1c(=O)n(Cc1ccc(F)cc1)c(=O)n2C | 57* | -1 | 0 | -13 | -3 | 3 | 0 | 67*
O=C(OCc1cccc([N+](=O)[O-])c1)c1cccnc1Cl | 50* | -6 | -11 | 8 | -2 | 5 | 31* | 67*
Cc1nn2c(nc(N3CCOCC3)c3ccccc32)c1C=C(C#N)C#N | 47* | -1 | -1 | 0 | -3 | -11 | -4 | 46*
Cc1cc(C)c2sc(N(CCCN(C)C)C(=O)c3ccc(S(=O)(=O)N(C)C4CCCCC4)cc3)nc2c1 | 58* | 1 | 8 | 20 | 1 | 2 | -3 | 97*
Cc1cc(-c2nnc(SCC(=O)Nc3nc(-c4ccc(Cl)cc4)cs3)o2)no1 | 49* | -1 | 0 | -13 | 1 | 3 | 1 | -11
COC(=O)[C@@H]1CC[C@H](C)[C@@H](c2ccc(C)cc2)N1C(=O)c1ccc(C=NOCC[C@@H]2C=C[C@H](OC(C)=O)[C@@H](COC(C)=O)O2)cc1 | nt | nt | nt | nt | nt | 4 | nt | nt
CCSc1nc(N2CCCCC2)c2c(c1C#N)CCCC2 | 47* | 2 | -2 | -8 | 0 | 3 | 2 | 46*
CC(C)N1CCc2c(sc(NC(=O)c3nc4ccccc4s3)c2C(N)=O)C1 | 2 | 1 | 3 | 8 | 1 | 9 | nt | nt
COC(=O)c1c(NC(=O)COc2ccc(Cl)cc2)sc2c1CC(C)(C)NC2(C)C | 43 | 6 | 4 | 15 | 2 | -30 | nt | nt
Cc1cccc(OCCCC(=O)NNC(=O)c2ccccn2)c1 | 75* | 2 | 4 | 20 | nt | nt | -3 | 16
Cc1c(CCOC(=O)C2C3CC4CC(C3)CC2C4)sc[n+]1CC(=O)c1ccc(Br)cc1 (stereo not drawn) | 47* | 4 | 12 | 42 | -5 | 4 | 4 | 75*
O=C(NN=Cc1ccncc1)NC1CCCCC1 | nt | nt | nt | nt | nt | 2 | nt | nt
Cc1ccc(OCC(=O)NN=Cc2ccco2)cc1 | nt | nt | nt | nt | nt | -1 | nt | nt
Cc1ccccc1-n1c(SCC(=O)NN=Cc2c(C)nn(-c3ccccc3)c2C)nc2ccccc2c1=O | nt | nt | nt | nt | nt | 4 | nt | nt
Cc1cc(C)n(-c2nc(NC(C)(C)C)nc(NC(C)(C)C)n2)n1 | 11 | 0 | 2 | -11 | 1 | 6 | nt | nt
O=C(NCc1ccccc1)c1onc(CSc2ccc(Cl)cc2)c1C(=O)NCC1CC1 | 18 | 2 | 1 | -10 | -2 | -1 | nt | nt
OC(c1cc(-c2ccc(C(F)(F)F)cc2)nc(C(F)(F)F)c1)C1CCCCN1 (stereo not drawn) | 43 | 1 | 5 | -119 | 4 | 5 | nt | nt
C/C(=N\NC(=O)CSCc1ccc([N+](=O)[O-])cc1)c1cccc(Br)c1 | 47* | 4 | -1 | -12 | 2 | nt | -2 | 34
CCCn1c(=O)c(C(=O)NNS(=O)(=O)c2ccc(C)cc2)c(O)c2ccccc21 | -21 | 2 | 7 | 7 | -6 | -1 | nt | nt
COc1ccc(CCN2CCC(Nc3nc4ccccc4n3Cc3ccc(F)cc3)CC2)cc1 | 48* | 0 | 10 | 38 | 2 | 4 | 1 | 27
CN1CCCC(CC2c3ccccc3Sc3ccccc32)C1 (stereo not drawn) | 46* | 1 | 5 | -47 | 2 | 4 | 0 | 27
Cn1c(SCC(=O)NCC2CCCO2)ncc(C(=O)Nc2ccccc2)c1=O (stereo not drawn) | 69* | 5 | -6 | -8 | 2 | -141 | 96* | 66*
COc1ccc(C=NNc2cc(N3CCOCC3)nc(C)n2)c(OC)c1 | nt | nt | nt | nt | nt | 3 | nt | nt
Cc1c(CCOC(=O)c2ccc(Cl)cc2Cl)sc[n+]1CC(=O)c1ccc(Br)cc1 | 67* | nt | nt | -18 | nt | 2 | 1 | 67*
COc1ccccc1-c1oc2ccccc2c1C#CC1(N)CCCCC1 | 70* | 2 | 13 | -47 | nt | nt | -3 | 70*
CN(C)CCCn1c(=O)n(CCc2ccccc2)c(=O)c2c3c(sc21)CCCCC3 | 39 | -1 | 2 | 21 | 0 | -3 | nt | nt
CC(=NNS(=O)(=O)c1ccc(C)cc1)c1cc2ccccc2oc1=O | nt | nt | nt | nt | nt | 3 | nt | nt
